In ChEMBL document CHEMBL4346654 (Eur J Med Chem, 2019):
≈ marks a conversion by molar mass, not a printed value.

Tests used:
Assay type in all cases: functional
[1] = tested on: Staphylococcus aureus; assay: Antibacterial activity against MLS-resistant Staphylococcus aureus PU 32 expressing inducible ermA gene assessed as reduction in microbial growth by CLSI based two-fold broth dilution method
[2] = tested on: Streptococcus pneumoniae; assay: Antibacterial activity against erythromycin-susceptible Streptococcus pneumoniae ATCC49619 assessed as reduction in microbial growth by CLSI based two-fold broth dilution method
[3] = tested on: Streptococcus pneumoniae; assay: Bactericidal activity against erythromycin-susceptible Streptococcus pneumoniae ATCC49619 pretreated followed by subculture in absence of compound measured after 24 hrs
Summary of the method: (§1)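 Isolates were identified by 16S rDNA sequencing. MIC was determined by CLSI-recommended two-fold broth dilution. For MBC, samples from 1–8 fold MIC were transferred to culture medium and subcultured for 24 h without antibiotic.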

[4] = tested on: Haemophilus influenzae; assay: Antibacterial activity against azithromycin-susceptible Haemophilus influenzae ATCC 49247 assessed as reduction in microbial growth by CLSI based two-fold broth dilution method
[5] = tested on: Streptococcus pneumoniae; assay: Antibacterial activity against Streptococcus pneumoniae 07P390 expressing constitutive ermB gene assessed as reduction in microbial growth by CLSI based two-fold broth dilution method
[6] = tested on: Streptococcus pneumoniae; assay: Antibacterial activity against penicillin-susceptible Streptococcus pneumoniae PU 09 expressing mef gene assessed as reduction in microbial growth by CLSI based two-fold broth dilution method
[7] = tested on: Streptococcus pneumoniae; assay: Bactericidal activity against penicillin-susceptible Streptococcus pneumoniae PU 09 expressing mef gene pretreated followed by subculture in absence of compound measured after 24 hrs; summary of the method: as §1
[8] = tested on: Streptococcus pneumoniae; assay: Selectivity ratio of MBC to MIC for penicillin-susceptible Streptococcus pneumoniae PU 09 expressing mef gene; summary of the method: as §1
[9] = tested on: Streptococcus pneumoniae; assay: Bactericidal activity against Streptococcus pneumoniae 07P390 expressing constitutive ermB gene pretreated followed by subculture in absence of compound measured after 24 hrs; summary of the method: as §1
[10] = tested on: Streptococcus pneumoniae; assay: Selectivity ratio of MBC to MIC for Streptococcus pneumoniae 07P390 expressing constitutive ermB gene; summary of the method: as §1
[11] = tested on: Haemophilus influenzae; assay: Bactericidal activity against azithromycin-susceptible Haemophilus influenzae ATCC 49247 pretreated followed by subculture in absence of compound measured after 24 hrs; summary of the method: as §1
[12] = tested on: Haemophilus influenzae; assay: Selectivity ratio of MBC to MIC for azithromycin-susceptible Haemophilus influenzae ATCC 49247; summary of the method: as §1
[13] = tested on: Streptococcus pyogenes; assay: Antibacterial activity against MLS-resistant Streptococcus pyogenes 01-968 expressing inducible ermB gene assessed as reduction in microbial growth by CLSI based two-fold broth dilution method
[14] = tested on: Streptococcus pyogenes; assay: Bactericidal activity against MLS-resistant Streptococcus pyogenes 01-968 expressing inducible ermB gene pretreated followed by subculture in absence of compound measured after 24 hrs
Summary of the method: (§2)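 MBC assay. Following MIC determination by CLSI standard two-fold broth dilution, samples at 1–8 fold MIC were transferred to fresh culture medium. They were subcultured for 24 h without antibiotic. Isolates were identified by 16S rDNA sequencing. S. aureus ATCC 29213 was used as a control strain.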

[15] = tested on: Streptococcus pyogenes; assay: Selectivity ratio of MBC to MIC for MLS-resistant Streptococcus pyogenes 01-968 expressing inducible ermB gene
Summary of the method: (§3)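 MBC/MIC ratio. MIC was measured by CLSI standard two-fold broth dilution. MBC was measured by transferring samples at 1–8 fold MIC to culture medium and subculturing for 24 h without antibiotic. Isolates were identified by 16S rDNA sequencing.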

[16] = tested on: Staphylococcus aureus; assay: Bactericidal activity against MLS/methicillin-resistant Staphylococcus aureus PU 32 expressing inducible ermA gene pretreated followed by subculture in absence of compound measured after 24 hrs; summary of the method: as §2
[17] = tested on: Staphylococcus aureus; assay: Selectivity ratio of MBC to MIC for MLS/methicillin-resistant Staphylococcus aureus PU 32 expressing inducible ermA gene; summary of the method: as §3
[18] = tested on: Staphylococcus aureus; assay: Antibacterial activity against MLS-resistant Staphylococcus aureus PU 20 expressing constitutive ermC gene assessed as reduction in microbial growth by CLSI based two-fold broth dilution method
[19] = tested on: Streptococcus pyogenes; assay: Antibacterial activity against MLS-resistant Streptococcus pyogenes 12-206 expressing constitutive ermA gene assessed as reduction in microbial growth by CLSI based two-fold broth dilution method
[20] = tested on: Streptococcus pyogenes; assay: Bactericidal activity against MLS-resistant Streptococcus pyogenes 12-206 expressing constitutive ermA gene pretreated followed by subculture in absence of compound measured after 24 hrs; summary of the method: as §2
[21] = tested on: Streptococcus pyogenes; assay: Selectivity ratio of MBC to MIC for MLS-resistant Streptococcus pyogenes 12-206 expressing constitutive ermA gene; summary of the method: as §3
[22] = tested on: Streptococcus pyogenes; assay: Antibacterial activity against Streptococcus pyogenes 12-207 expressing mef gene assessed as reduction in microbial growth by CLSI based two-fold broth dilution method
[23] = tested on: Streptococcus pyogenes; assay: Bactericidal activity against Streptococcus pyogenes 12-207 expressing mef gene pretreated followed by subculture in absence of compound measured after 24 hrs; summary of the method: as §1
[24] = tested on: Streptococcus pyogenes; assay: Selectivity ratio of MBC to MIC for Streptococcus pyogenes 12-207 expressing mef gene; summary of the method: as §1
[25] = tested on: Moraxella catarrhalis; assay: Antibacterial activity against erythromycin-susceptible Moraxella catarrhalis 13L332 assessed as reduction in microbial growth by CLSI based two-fold broth dilution method
[26] = tested on: Moraxella catarrhalis; assay: Bactericidal activity against erythromycin-susceptible Moraxella catarrhalis 13L332 pretreated followed by subculture in absence of compound measured after 24 hrs; summary of the method: as §1
[27] = tested on: Moraxella catarrhalis; assay: Selectivity ratio of MBC to MIC for erythromycin-susceptible Moraxella catarrhalis 13L332; summary of the method: as §1
[28] = tested on: Streptococcus pneumoniae; assay: Selectivity ratio of MBC to MIC for erythromycin-susceptible Streptococcus pneumoniae ATCC49619; summary of the method: as §1
[29] = tested on: Staphylococcus aureus; assay: Bactericidal activity against MLS-resistant Staphylococcus aureus PU 20 expressing constitutive ermC gene pretreated followed by subculture in absence of compound measured after 24 hrs; summary of the method: as §2

## CC[C@H]1OC(=O)[C@@](C)(F)C(=O)[C@H](C)[C@@H](O[C@@H]2O[C@H](C)C[C@H](N(C)C)[C@H]2O)[C@](C)(OC/C=C/c2ccc3c(c2)c(=O)c(C(N)=O)cn3CC)C[C@@H](C)/C(=N\OC)[C@H](C)[C@H]2OC(=O)O[C@@]21C
[1]
  MIC: 0.25 µg/mL
[2]
  MIC: ≤ 0.008 µg/mL
[3]
  MBC: ≤ 0.008 µg/mL
[4]
  MIC: 64 µg/mL
[5]
  MIC: ≤ 0.008 µg/mL
[6]
  MIC: 0.25 µg/mL
[7]
  MBC: 0.25 µg/mL (≈ 0.277 µM)
[8]
  Selectivity ratio: 1
[9]
  MBC: > 0.062 µg/mL
[10]
  Selectivity ratio: >8
[11]
  MBC: 128 µg/mL (≈ 142 µM)
[12]
  Selectivity ratio: 2
[13]
  MIC: ≤ 0.002 µg/mL
[14]
  MBC: 0.008 µg/mL (≈ 0.00888 µM)
[15]
  Selectivity ratio: >=4
[16]
  MBC: > 2 µg/mL
[17]
  Selectivity ratio: >8
[18]
  MIC: > 256 µg/mL
[19]
  MIC: ≤ 0.002 µg/mL
[20]
  MBC: > 0.016 µg/mL
[21]
  Selectivity ratio: >8
[22]
  MIC: 0.062 µg/mL
[23]
  MBC: 0.25 µg/mL (≈ 0.277 µM)
[24]
  Selectivity ratio: 4
[25]
  MIC: 0.5 µg/mL
[26]
  MBC: > 4 µg/mL
[27]
  Selectivity ratio: >8

## CC[C@H]1OC(=O)[C@@](C)(F)C(=O)[C@H](C)[C@@H](O[C@@H]2O[C@H](C)C[C@H](N(C)C)[C@H]2O)[C@](C)(OC/C=C/c2ccc3[nH]ccc(=O)c3c2)C[C@@H](C)/C(=N\OC)[C@H](C)[C@H]2OC(=O)O[C@@]21C
[1]
  MIC: 1 µg/mL
[2]
  MIC: 0.062 µg/mL
[3]
  MBC: 0.062 µg/mL (≈ 0.0747 µM)
[4]
  MIC: 8 µg/mL
[28]
  Selectivity ratio: 1
[5]
  MIC: 0.25 µg/mL
[6]
  MIC: 2 µg/mL
[7]
  MBC: 4 µg/mL (≈ 4.82 µM)
[8]
  Selectivity ratio: 2
[9]
  MBC: 1 µg/mL (≈ 1.2 µM)
[10]
  Selectivity ratio: 4
[11]
  MBC: 16 µg/mL (≈ 19.3 µM)
[12]
  Selectivity ratio: 2
[13]
  MIC: 0.125 µg/mL
[14]
  MBC: 1 µg/mL (≈ 1.2 µM)
[15]
  Selectivity ratio: 8
[16]
  MBC: 8 µg/mL (≈ 9.64 µM)
[17]
  Selectivity ratio: 8
[18]
  MIC: 256 µg/mL
[29]
  MBC: > 256 µg/mL

## CC[C@H]1OC(=O)[C@@](C)(F)C(=O)[C@H](C)[C@@H](O[C@@H]2O[C@H](C)C[C@H](N(C)C)[C@H]2O)[C@](C)(OC)C[C@@H](C)/C(=N\OC/C=C/c2ccc3[nH]ccc(=O)c3c2)[C@H](C)[C@H]2OC(=O)O[C@@]21C
[1]
  MIC: 1 µg/mL
[2]
  MIC: 0.125 µg/mL
[3]
  MBC: 0.5 µg/mL (≈ 0.602 µM)
[4]
  MIC: 16 µg/mL
[28]
  Selectivity ratio: 4
[5]
  MIC: 16 µg/mL
[6]
  MIC: 4 µg/mL
[7]
  MBC: 8 µg/mL (≈ 9.64 µM)
[8]
  Selectivity ratio: 2
[9]
  MBC: 32 µg/mL (≈ 38.6 µM)
[10]
  Selectivity ratio: 2
[11]
  MBC: 32 µg/mL (≈ 38.6 µM)
[12]
  Selectivity ratio: 2
[13]
  MIC: 0.062 µg/mL
[14]
  MBC: > 0.5 µg/mL
[15]
  Selectivity ratio: >8
[16]
  MBC: > 8 µg/mL
[17]
  Selectivity ratio: >8
[18]
  MIC: 256 µg/mL
[29]
  MBC: > 256 µg/mL

## CC[C@H]1OC(=O)[C@H](C)[C@@H](O[C@H]2C[C@@](C)(OC)[C@@H](O)[C@H](C)O2)[C@H](C)[C@@H](O[C@@H]2O[C@H](C)C[C@H](N(C)C)[C@H]2O)[C@](C)(O)C[C@@H](C)CN(C)[C@H](C)[C@@H](O)[C@]1(C)O [AZITHROMYCIN]
[1]
  MIC: 32 µg/mL
[2]
  MIC: 0.062 µg/mL
[3]
  MBC: 0.25 µg/mL (≈ 0.334 µM)
[4]
  MIC: 2 µg/mL
[28]
  Selectivity ratio: 4
[5]
  MIC: 256 µg/mL
[6]
  MIC: 8 µg/mL
[7]
  MBC: 16 µg/mL (≈ 21.4 µM)
[8]
  Selectivity ratio: 2
[9]
  MBC: > 256 µg/mL
[11]
  MBC: 8 µg/mL (≈ 10.7 µM)
[12]
  Selectivity ratio: 4
[13]
  MIC: 8 µg/mL
[14]
  MBC: > 64 µg/mL
[15]
  Selectivity ratio: >8
[16]
  MBC: 32 µg/mL (≈ 42.7 µM)
[17]
  Selectivity ratio: 1
[18]
  MIC: > 256 µg/mL
[19]
  MIC: > 256 µg/mL
[22]
  MIC: 16 µg/mL
[23]
  MBC: 16 µg/mL (≈ 21.4 µM)
[24]
  Selectivity ratio: 1
[25]
  MIC: 0.031 µg/mL
[26]
  MBC: 0.25 µg/mL (≈ 0.334 µM)
[27]
  Selectivity ratio: 8
